44 compounds from ChEMBL document CHEMBL2040777, “N-Aryl-N'-(chroman-4-yl)ureas and thioureas display in vitro anticancer activity and selectivity on apoptosis-resistant glioblastoma cells: screening, synthesis of simplified derivatives, and structure-activity relationship analysis” (Eur J Med Chem, 2012) can be followed below.

Calls of active or inactive are those of the source. The calls are words filed in the database; no cut-off is given here. Bounds are passed on as bounds.

The nature of assay [1]: Growth inhibition of human Hs683 cells after 72 hrs by MTT assay. It is filed as functional, cell-based. The conditions noted are these: Hs 683, 72 h. The essentials:
(§1)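 Glioma lines were grown in RPMI with 10% heat-inactivated FCS, 4 mM glutamine, gentamicin and penicillin-streptomycin. Cells were plated for 24 h at 10,000–40,000 cells/mL, then exposed to compound for 72 h. MTT reduction to formazan was read at 570 nm (reference 630 nm). Six replicates were run.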
A general note: Tetrazolium dyes change colour on reduction, which living cells bring about.

Assay [2] relates to T98G. In words: Growth inhibition of human T98G cells after 72 hrs by MTT assay. It is filed as functional, cell-based. The essentials: as §1
Assay [3] in a line: Growth inhibition of human U373 cells after 72 hrs by MTT assay. It is filed as functional, cell-based, U-373MG ATCC. Conditions: U373 MG. The essentials: as §1
In assay [4] the test system is U-373MG ATCC. The assay can be described thus: Induction of apoptosis in human U373 cells assessed as increase in subG1 cell population at 3 to 10 uM after 24 hrs by flow cytometric analysis. It is filed as functional, cell-based. Background: A flow cytometer gives signals particle by particle.
The test system of assay [5] is T98G. The assay can be described thus: Selectivity index, ratio of IC50 for mouse astrocytes to IC50 for human T98G cells.
The test system of assay [6] is B16-F10. In words: Growth inhibition of mouse B16F10 cells after 72 hrs by MTT assay. It is filed as functional, cell-based. Conditions: B16-F10, 72 h.
The nature of assay [7]: Cell cycle arrest in human U373 cells assessed as accumulation at G0/G1 phase at 3 to 10 uM after 24 hrs by propidium iodide staining-based flow cytometric analysis. In kind it is functional. Conditions: U-373MG ATCC.
The test system of assay [8] is Hs 683. The assay can be described thus: Selectivity index, ratio of IC50 for mouse astrocytes to IC50 for human Hs683 cells.
Assay [9] is described as follows: Selectivity index, ratio of IC50 for mouse astrocytes to IC50 for human U373 cells. More on the design: species or system U-373MG ATCC.

Usually IC50 stands for the concentration that gives 50% inhibition. Low readings indicate greater potency in that assay, high ones weaker potency in that assay.

Regarding `CC1(C)CC(NC(=O)Nc2cccc(Cl)c2)c2cc(Br)ccc2O1` (configuration not stated), the IC50 in [1] was determined as 61 µM; in assay [2], 67 µM; in assay [3], 69 µM.
Take `CC(C)NC(=O)NC1CC(C)(C)Oc2ccc(Cl)cc21` (configuration not stated): the IC50 is 85 µM in assay [1], > 100 µM in assay [2] and 62 µM in assay [3].
For the compound `COc1ccc(NC(=S)NC2CC(C)(C)Oc3ccc(Br)cc32)cc1` (configuration not stated), the results for the IC50 in assay [1], in assay [2] and in assay [3] were 29 µM, 33 µM and 40 µM, respectively.
In the case of `CC1(C)CC(NC(=S)Nc2ccc(Cl)cc2)c2cc(Br)ccc2O1` (configuration not stated), the IC50 was determined as 9 µM in [1], 22 µM in assay [2], 7 µM in assay [6] and 7 µM in assay [3]. In assay [4], the outcome was inactive. Also, the “Ratio IC50” value in assay [5], in [8] and in [9] was 2 throughout. For the same compound, in [7], the outcome was Active.
`O=[N+]([O-])c1ccc(NC(=S)NCc2cccc(Cl)c2)cc1`: the IC50 stood at 27 µM in assay [1], 20 µM in [2] and 27 µM in assay [3].
Take `CC1(C)CC(NC(=O)NCc2ccccc2)c2cc(Cl)ccc2O1` (configuration not stated): the figures for the IC50 in [1], in assay [2] and in assay [3] were 47 µM, 15 µM and 66 µM, respectively.
Taken in the same sequence, the figures for `CC1(C)CC(NC(=O)Nc2cccc(Cl)c2)c2cc(F)ccc2O1` (configuration not stated) were 38 µM, 45 µM and 39 µM.
Regarding `CC1(C)CC(NC(=S)Nc2ccc([N+](=O)[O-])cc2)c2cc(Br)ccc2O1` (configuration not stated), the IC50 turned out to be 3 µM in assay [1], 5 µM in assay [2], 3 µM in assay [6] and 9 µM in assay [3]. Besides, the “Ratio IC50” value in [5], in [8] and in assay [9] was <2 in each case.
Consider `COc1cccc(NC(=S)NC2CC(C)(C)Oc3ccc(Br)cc32)c1` (configuration not stated), for which the concentration for half-maximal inhibition (IC50) in assay [1] amounted to 81 µM; in assay [2], 87 µM; in assay [3] it was 66 µM.
`CC1(C)CC(NC(=O)Nc2ccc(Cl)cc2)c2cc(F)ccc2O1` (configuration not stated): the IC50 was found to be 25 µM in [1], 30 µM in [2] and 24 µM in assay [3].
`CC1(C)CC(NC(=S)Nc2cccc([N+](=O)[O-])c2)c2cc(F)ccc2O1` (configuration not stated): the half-inhibitory concentration (IC50) in assay [1] stood at 6 µM; in assay [2], 9 µM; in assay [6], 6 µM; in assay [3] it was 6 µM. In addition, the “Ratio IC50” value in assay [5], in [8] and in [9] was 2 in each case.
In the case of `CC1(C)CC(NC(=S)NCc2ccccc2)c2cc(Cl)ccc2O1` (configuration not stated), the IC50 came to 43 µM in assay [1], 99 µM in assay [2] and 64 µM in assay [3].
Take `COc1ccc(Cl)cc1CNC(=S)Nc1ccc([N+](=O)[O-])cc1`: the IC50 in assay [1] is 15 µM; in assay [2], 35 µM; in [3], 22 µM.
On to `CC1(C)CC(NC(=S)NCc2ccccc2)c2cc(Br)ccc2O1` (configuration not stated), for which the 50% inhibitory concentration (IC50) in [1] was 34 µM; in assay [2], 54 µM; in assay [3] it was 29 µM.
Taken in the same sequence, the figures for `COc1ccccc1NC(=S)NC1CC(C)(C)Oc2ccc(Br)cc21` (configuration not stated) were 40 µM, 42 µM and 22 µM.
Regarding `CC1(C)CC(NC(=S)Nc2cccc(C#N)c2)c2cc(Cl)ccc2O1` (configuration not stated), the 50% inhibitory concentration (IC50) in assay [1] was 6 µM; in assay [2], 10 µM; in assay [6] it was 6 µM; in assay [3], 7 µM. The “Ratio IC50” value in [5], in assay [8] and in assay [9] was <5 throughout.
As to `CC1(C)CC(NC(=S)Nc2ccc(C#N)cc2)c2cc(Cl)ccc2O1` (configuration not stated), the IC50 in assay [1] was 6 µM; in assay [2], 10 µM; in assay [6], 7 µM; in assay [3], 10 µM. Also, the “Ratio IC50” value in [5], in assay [8] and in assay [9] was 3 each time.
In the case of `CC(C)NC(=S)NC1CC(C)(C)Oc2ccc(Cl)cc21` (configuration not stated), the figures for the IC50 in assay [1], in assay [2] and in assay [3] were 34 µM, 91 µM and 57 µM, respectively.
As to `CCC(C)(C)NC1=NS(=O)(=O)c2cc(Cl)ccc2N1`, the IC50 in assay [3] is > 100 µM.
Regarding `CC1(C)CC(NC(=O)Nc2ccc(Cl)cc2)c2cc(Br)ccc2O1` (configuration not stated), the half-maximal inhibitory concentration (IC50) in assay [1] was 24 µM; in assay [2], 27 µM; in assay [6], 9 µM; in assay [3], 25 µM. Besides, the “Ratio IC50” value in [5], in assay [8] and in assay [9] was 5 in each case.
For `O=[N+]([O-])c1cccc(NC(=S)NCc2cccc(Cl)c2)c1`, the IC50 worked out at 41 µM in assay [1], 61 µM in [2] and 32 µM in assay [3].
Regarding `CC1(C)CC(NC(=S)NCc2ccccc2)c2cc(F)ccc2O1` (configuration not stated), the IC50 in assay [1] was found to be 25 µM; in [2], 40 µM; in assay [3], 27 µM.
Consider `CCNC(=O)NC1CC(C)(C)Oc2ccc(Cl)cc21` (configuration not stated), for which the half-maximal inhibitory concentration (IC50) in assay [3] is > 100 µM.
For the compound `CC1(C)CC(NC(=S)Nc2ccccc2Cl)c2cc(Br)ccc2O1` (configuration not stated), the IC50 was determined as 22 µM in [1], 8 µM in assay [2], 17 µM in assay [6] and 34 µM in [3]. Further, the “Ratio IC50” value in assay [5], in assay [8] and in [9] was <5 in each case.
On to `CC1(C)CC(NC(=O)NCc2ccccc2)c2cc(Br)ccc2O1` (configuration not stated), for which the IC50 is 38 µM in [1], 38 µM in assay [2] and 27 µM in assay [3].
For `CC1(C)CC(NC(=S)Nc2ccccc2)c2cc(Cl)ccc2O1` (configuration not stated), the 50% inhibitory concentration (IC50) in assay [1] was determined as 32 µM; in assay [2], 37 µM; in [3], 46 µM.
In the case of `CC1(C)CC(NC(=O)NCc2ccccc2)c2cc(F)ccc2O1` (configuration not stated), the IC50 stood at 19 µM in assay [1], 49 µM in assay [2] and 11 µM in [3].
For the compound `CC(=O)NC1CC(C)(C)Oc2ccc(Cl)cc21` (configuration not stated), the IC50 in assay [3] was > 100 µM.
In the case of `CCNC(=S)NC1CC(C)(C)Oc2ccc(Cl)cc21` (configuration not stated), the IC50 is 72 µM in assay [1], > 100 µM in assay [2] and 96 µM in assay [3].
In the case of `CC1(C)CC(NC(=S)Nc2cccc([N+](=O)[O-])c2)c2cc(Br)ccc2O1` (configuration not stated), the IC50 amounted to 3 µM in [1], 4 µM in [2], 5 µM in [6] and 4 µM in assay [3]. In addition, the “Ratio IC50” value in assay [5], in [8] and in [9] was 2 each time.
In the case of `O=[N+]([O-])c1ccc(NC(=S)NC2CCOc3ccc(Cl)cc32)cc1` (configuration not stated), the half-maximal inhibitory concentration (IC50) in assay [1] was 6 µM; in assay [2], 12 µM; in [3], 8 µM.
Taken in the same sequence, the figures for `CC1(C)CC(NC(=O)Nc2ccccc2)c2cc(Cl)ccc2O1` (configuration not stated) were 33 µM, 34 µM and 68 µM.
Taken in the same sequence, the figures for `CC1(C)CC(NC(=O)NS(=O)(=O)c2ccccc2)c2cc(Cl)ccc2O1` (configuration not stated) were > 100 µM, > 100 µM and 96 µM.
For `CC1(C)CC(NC(=S)Nc2cccc(Cl)c2)c2cc(Br)ccc2O1` (configuration not stated), the IC50 in assay [1] was determined as 8 µM; in assay [2] it was 9 µM; in [6], 7 µM; in assay [3] it was 8 µM. Further, the “Ratio IC50” value in assay [5], in [8] and in assay [9] was <2 each time.
With `O=[N+]([O-])c1cccc(NC(=S)NC2CCOc3ccc(Cl)cc32)c1` (configuration not stated), the values for the 50% inhibitory concentration (IC50) in assay [1], in [2] and in [3] were 7 µM, 10 µM and 8 µM, respectively.
For the compound `COc1ccc(Cl)cc1CNC(=S)Nc1cccc([N+](=O)[O-])c1`, the IC50 in assay [1] was 23 µM; in assay [3] it was 32 µM.
Consider `CC1(C)CC(NC(=S)Nc2cccc(C#N)c2)c2cc(F)ccc2O1` (configuration not stated), for which the IC50 in [1] worked out at 33 µM; in assay [2], 39 µM; in [6], 35 µM; in [3], 30 µM.
For the compound `CC1(C)CC(NC(=S)Nc2ccc(C#N)cc2)c2cc(F)ccc2O1` (configuration not stated), the IC50 in assay [1] was 14 µM; in [2], 19 µM; in [6], 5 µM; in [3], 11 µM. Besides, the “Ratio IC50” value in assay [5], in assay [8] and in assay [9] was 3 throughout.
Take `CC1(C)CC(NC(=O)Nc2ccccc2Cl)c2cc(F)ccc2O1` (configuration not stated): the IC50 in assay [1] was 29 µM; in assay [2], 27 µM; in assay [3], 40 µM.
On to `Cn1nnc2c(C(N)=O)ncn2c1=O` [TEMOZOLOMIDE], for which the IC50 in assay [1] came to 956 µM; in assay [2] it was 879 µM; in assay [6], 258 µM; in assay [3] it was 220 µM.
Take `CCOC(=O)NC1CC(C)(C)Oc2ccc(Cl)cc21` (configuration not stated): in [3], the half-inhibitory concentration (IC50) is > 100 µM.
`CC1(C)CC(NC(=S)Nc2ccc(C#N)cc2)c2cc(Br)ccc2O1` (configuration not stated): the IC50 in assay [1] turned out to be 15 µM; in assay [2], 24 µM; in [3], 22 µM. Also, the “Ratio IC50” value in [5], in assay [8] and in assay [9] was 2 each time.
For `CC1(C)CC(NC(=S)Nc2cccc(C#N)c2)c2cc(Br)ccc2O1` (configuration not stated), the 50% inhibitory concentration (IC50) was 4 µM in assay [1], 9 µM in assay [2], 7 µM in [6] and 6 µM in assay [3]. The “Ratio IC50” value in assay [5], in assay [8] and in assay [9] was <5 throughout.
With `CC(C)NC1=NS(=O)(=O)c2cc(F)c(Cl)cc2N1`, the IC50 in [3] is > 100 µM.
